A selection: hits, their analogues and other compounds. The true share with any hit is near 2.3%.
CHT block: human CHT choline transport inhibition; B-score at 10 µM; AID 488975; actives 0.86% (n = 310,000); Q9GZV3; CHT-expressing cells, membrane potential dye, choline response; stronger effect = lower value;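 active = B-score over 3 SD under the library average, and starting fluorescence ratio not unusually high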;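 note: choline stimulus applied at its EC90 after an EC20 pre-addition; B-score computed on integrated fluorescence ratio after choline addition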
pCIP destab: compounds decreasing mouse p/CIP protein stability; F442A p/CIP-EGFP cells, EGFP fluorescence, 16 h; decrease of EGFP signal, % at 10 µM; actives 0.01% (n = 290,000);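 active = EGFP signal decrease of at least 30% at 10 µM or well 3 SD below plate mean, unless failing retest; inactive = the rest, including hits failing retest or dose response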
Target sequence (Q05BA5 1-1403): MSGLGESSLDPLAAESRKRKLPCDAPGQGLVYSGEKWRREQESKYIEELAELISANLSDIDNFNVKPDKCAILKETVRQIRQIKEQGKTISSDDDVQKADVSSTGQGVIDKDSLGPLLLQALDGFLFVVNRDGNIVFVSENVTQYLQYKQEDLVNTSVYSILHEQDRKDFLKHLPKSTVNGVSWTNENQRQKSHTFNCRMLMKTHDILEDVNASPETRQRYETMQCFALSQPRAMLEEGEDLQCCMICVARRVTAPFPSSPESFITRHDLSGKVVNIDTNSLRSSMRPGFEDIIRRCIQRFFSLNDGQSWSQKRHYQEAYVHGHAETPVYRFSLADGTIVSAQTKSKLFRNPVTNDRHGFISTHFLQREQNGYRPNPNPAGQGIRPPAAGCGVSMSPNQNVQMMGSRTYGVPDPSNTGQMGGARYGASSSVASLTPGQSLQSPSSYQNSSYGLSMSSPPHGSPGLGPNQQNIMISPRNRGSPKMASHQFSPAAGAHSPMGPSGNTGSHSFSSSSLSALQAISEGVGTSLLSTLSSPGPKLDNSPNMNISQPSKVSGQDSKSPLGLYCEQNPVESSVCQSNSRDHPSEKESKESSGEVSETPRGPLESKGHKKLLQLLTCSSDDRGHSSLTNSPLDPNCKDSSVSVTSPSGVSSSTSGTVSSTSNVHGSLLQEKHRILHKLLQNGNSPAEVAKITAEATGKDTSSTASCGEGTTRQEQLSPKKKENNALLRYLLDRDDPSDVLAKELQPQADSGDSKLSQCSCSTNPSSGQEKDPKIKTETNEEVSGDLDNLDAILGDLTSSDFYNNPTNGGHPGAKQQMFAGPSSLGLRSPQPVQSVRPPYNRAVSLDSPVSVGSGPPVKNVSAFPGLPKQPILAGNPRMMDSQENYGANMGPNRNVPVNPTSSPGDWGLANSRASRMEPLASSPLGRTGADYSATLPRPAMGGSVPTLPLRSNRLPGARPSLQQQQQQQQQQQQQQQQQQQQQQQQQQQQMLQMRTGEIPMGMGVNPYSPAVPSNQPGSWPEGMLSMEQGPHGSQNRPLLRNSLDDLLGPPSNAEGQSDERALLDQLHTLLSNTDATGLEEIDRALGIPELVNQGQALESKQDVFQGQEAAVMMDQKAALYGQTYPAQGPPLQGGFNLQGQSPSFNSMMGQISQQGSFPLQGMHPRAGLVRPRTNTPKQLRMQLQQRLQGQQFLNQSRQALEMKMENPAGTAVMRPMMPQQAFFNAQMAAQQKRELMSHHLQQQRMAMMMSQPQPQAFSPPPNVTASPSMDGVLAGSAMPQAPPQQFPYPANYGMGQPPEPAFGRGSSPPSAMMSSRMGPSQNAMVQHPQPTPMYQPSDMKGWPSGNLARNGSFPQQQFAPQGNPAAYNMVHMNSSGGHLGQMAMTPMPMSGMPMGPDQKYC
T cell HTS: modulates CD8 T cell binding to vesicles | 2C CD8+ T cell-vesicle binding, flow cytometry; stronger effect = lower value | response (vesicle binding), % at 7 µM | actives 0.068% (n = 330,000) | AID 2052;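 active = response, share of CD8 T cells binding vesicles, and their 90th percentile fluorescence all below set limits, cut at about 80% in these data, passing the limit was not always enough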;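 note: values below 100% mean blocked vesicle binding to the CD8+ T cells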
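Also added: QL9-peptide-loaded Drosophila micro-vesicles bearing Ld, ICAM-1 and B7-1; Test system: purified 2C TCR transgenic mouse naive CD8+ T cells; Measured by: cytometric PE anti-B7-1 and Alexa647 anti-CD8 signals after 1% paraformaldehyde fixation; Timing: binding step 1.5 h, 37 °C, antibody labelling 20 min, ice.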
CHT PAM: allosterically activates the human high affinity choline transporter; CHT-expressing cells, membrane potential dye, choline EC20; stronger effect = higher value; LV-AA mutant CHT in HEK293 cells; B-score at 10 µM; AID 488977; actives 0.49% (n = 310,000);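 active = initial fluorescence not abnormally high and integrated response B-score, plate-corrected, over 3 SD above library mean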
DSG3 Ab inh: human desmoglein-3 autoantibody binding inhibition | P32926 | DSG3-coupled beads, scFv-anti-DSG3-GFP binding, flow cytometry; stronger effect = lower value | actives 0.48% (n = 310,000) | binding (percent of control), % at 10 µM;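 active = binding more than 3 SD below its plate's average and above zero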;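 note: hits lower antibody fragment binding to DSG3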
GPR7 antag: human neuropeptides B/W receptor 1 antagonism. P48145. GPR7-expressing cells, fluorescence antagonist assay. inhibition, % at 4.4 µM. actives 1.1% (n = 290,000); in the data active = inhibition above about 16%, passing the limit was not always enough;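 note: cells stimulated with the agonist NPW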
Hits are given with their value; 0 = inactive; ? = inconclusive; - = not tested or not shown.

SMILES	CHT block	pCIP destab	T cell HTS	CHT PAM	DSG3 Ab inh	GPR7 antag
Cc1ccc(/C=C/C(=O)OCC(=O)N(CC(C)C)c2c(N)n(Cc3ccccc3)c(=O)[nH]c2=O)o1	0	-	0	0	92	-
CCOc1cc(C(=O)OCC(=O)Nc2ccc(F)cc2Cl)ccc1OCC(=O)N1CCOCC1	-	-	-	-	0	-
CC1CCN(Cc2c(C(=O)N/N=C/c3ccc(C(C)C)cc3)nnn2-c2nonc2N)CC1	0	0	0	6.4	0	0
CC(C)Cc1cc(C(=O)N2CCCC(CO)(Cc3ccc(F)cc3)C2)no1 (centres undefined)	0	0	0	0	0	0
COc1cccc(NC(=O)CN2CCC(NC(=O)c3ccccc3C)CC2)c1	-	-	-	-	0	-
CCCCOc1ccc(/C=N/NC(=S)Nc2cc(C)ccc2C)cc1	0	0	0	0	0	0
CCN(CC)c1ccc2c(-c3ccc(S(=O)(=O)O)cc3S(=O)(=O)[O-])c3ccc(=[N+](CC)CC)cc-3oc2c1	0	0	0	0	?	70
Cc1ccc(SCc2c(C(=O)N/N=C/c3ccc(C)o3)nnn2-c2nonc2N)cc1	-	-	-	-	86	-
O=C(O)C(Cc1c[nH]c2ccccc12)NS(=O)(=O)c1ccc(F)cc1 (centres undefined)	-	-	-	-	0	-
Cc1ccc(Cn2cc(C(=O)c3ccc(F)cc3)c(=O)c3cc4c(cc32)OCCO4)cc1	0	0	0	0	0.5	0
NNc1nc2c(-c3ccc(F)cc3)nnn2c2ccccc12	0	0	0	0	0	0
COCCNC(=O)C[C@@H]1C[C@H]2c3cc(NC(=O)Nc4ccc(F)cc4)ccc3O[C@H]2[C@H](CO)O1	-	-	-	-	0	-
Oc1ccc(/C=N/NC(=S)Nc2cccnc2)c(O)c1O	-	0	-	-	53	0
O=C(CCC(=O)c1ccccc1)Nc1ccc(C(=O)O)cc1	0	0	0	0	0	0
O=C(Nc1ccc(-c2cn3c(n2)SCC3)cc1)c1ccc2c(c1)OCO2	0	0	0	0	82.8	0
N#C/C(=C(/O)CCl)c1nc2c(s1)CCc1ccccc1-2	-10.3	0	0	0	0	0
O=C(NCCc1ccccc1C(F)(F)F)c1cc(COc2ccccc2)on1	-	-	-	-	0	-
CN1C(=O)/C(=C2\SC(=S)N(CCCCCC(=O)O)C2=O)c2ccccc21	0	0	0	0	45	0
C=CCSc1nc2ccccc2c2nc(-c3ccccc3)nn12	0	0	0	0	2.7	0
CCCCN(CC)CCCNC(=O)c1cn(CC)c2ccc(S(=O)(=O)N3CCc4ccccc4C3)cc2c1=O	-13	0	0	0	0	0
CN(c1ccc(OCC(=O)OCC(=O)c2c(N)n(C)c(=O)n(C)c2=O)cc1)S(=O)(=O)c1ccc2ccccc2c1	0	0	0	0	97	0
Nc1ccc(N)c(C(=O)O)c1	0	-	0	0	51	-
CCOC(=O)c1ccccc1NC(=O)COC(=O)C(CC)Oc1ccccc1 (centres undefined)	-	-	-	-	0	-
CC(Oc1ccccc1Cl)C(=O)Nc1ccc(S(=O)(=O)N2CCCC2)cc1 (centres undefined)	0	-	0	0	0	-
O=C(O)c1cccc(S(=O)(=O)Nc2ccccc2C(=O)NCCc2ccccc2)c1	0	0	0	0	17	0
SMILES	CHT block	pCIP destab	T cell HTS	CHT PAM	DSG3 Ab inh	GPR7 antag
CN1CCN(c2nc3c(c(=O)[nH]c(=O)n3C)n2CCSc2ncccn2)CC1	-	0	-	-	-	-
O=C(NC(=O)c1c(Cl)cccc1Cl)Nc1ccc(Oc2cccnc2)nc1	0	0	0	0	0	0
Brc1cc2c(cc1Br)OCCOCCOCCOCCO2	0	0	0	0	0	0
CCOc1ccc(C(=O)NC2CCN(C(=S)Nc3ccccc3C)CC2)cc1	0	0	0	0	-5.5	0
COc1ccc(COC(=O)CCCN=C2NS(=O)(=O)c3ccccc32)cc1F	-	-	-	-	0	-
CCc1nnc(NC(=O)CSc2nccn2-c2ccccc2)s1	0	0	0	0	0	0
CC1CCN(C(=O)CCC(=O)Nc2ccc([N+](=O)[O-])cc2)CC1	-	-	-	-	0	-
O=[N+]([O-])c1ccc2c(c1)C(=NO)c1cc(Cl)c(Cl)cc1-2	-	-	-	-	0	-
O=C(Nc1nc(=S)ss1)c1ccc(Cl)cc1Cl	-9.2	0	0	0	0	0
O=C(c1ccco1)N1CCN(c2ncnc3scc(-c4ccc(Cl)cc4)c23)CC1	-	-	-	-	0	-

Source: PubChem
